According to ChEMBL document CHEMBL4819122, “Novel 4-(piperazin-1-yl)quinolin-2(1H)-one bearing thiazoles with antiproliferative activity through VEGFR-2-TK inhibition” (Bioorg Med Chem, 2021):
Calls of active or inactive are those of the source. The calls are words filed in the database; no cut-off is given here.

Experiments:
HL-60 = experiment: Cytotoxicity against human HL60 assessed as growth inhibition at 10 uM by NCI protocol relative to control; format: functional; conditions: read-out: GI
Procedure, shortened: (§1)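 Run by NCI as a single-dose screen at 10 μM across the sixty-cell-line panel, which covers nine human tumour tissue types. The read-out is percent growth inhibition of treated cells relative to untreated cells.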

MOLT-4 = experiment: Cytotoxicity against human MOLT-4 assessed as growth inhibition at 10 uM by NCI protocol relative to control; format: functional; conditions: read-out: GI; procedure, shortened: as §1
SR = experiment: Cytotoxicity against human SR assessed as growth inhibition at 10 uM by NCI protocol relative to control; format: functional; conditions: read-out: GI
Procedure, shortened: (§2)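 Run by the NCI under its standard protocol: one dose of 10 μM against a sixty-line panel from nine human tumour tissues. Result given as percent growth inhibition of treated cells relative to untreated cells.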

A549 = experiment: Cytotoxicity against human A549 assessed as growth inhibition at 10 uM by NCI protocol relative to control; format: functional; conditions: read-out: GI; procedure, shortened: as §1
EKVX = experiment: Cytotoxicity against human EKVX assessed as growth inhibition at 10 uM by NCI protocol relative to control; format: functional; conditions: read-out: GI; procedure, shortened: as §1
HOP-92 = experiment: Cytotoxicity against human HOP-92 assessed as growth inhibition at 10 uM by NCI protocol relative to control; format: functional; conditions: read-out: GI; procedure, shortened: as §1
NCI-H226 = experiment: Cytotoxicity against human NCI-H226 assessed as growth inhibition at 10 uM by NCI protocol relative to control; format: functional; conditions: read-out: GI; procedure, shortened: as §1
NCI-H23 = experiment: Cytotoxicity against human NCI-H23 assessed as growth inhibition at 10 uM by NCI protocol relative to control; format: functional; conditions: read-out: GI; procedure, shortened: as §1
NCI-H322M = experiment: Cytotoxicity against human NCI-H322M assessed as growth inhibition at 10 uM by NCI protocol relative to control; format: functional; conditions: read-out: GI; procedure, shortened: as §1
NCI-H522 = experiment: Cytotoxicity against human NCI-H522 assessed as growth inhibition at 10 uM by NCI protocol relative to control; format: functional; conditions: read-out: GI; procedure, shortened: as §1
COLO 205 = experiment: Cytotoxicity against human COLO 205 assessed as growth inhibition at 10 uM by NCI protocol relative to control; format: functional; conditions: read-out: GI; procedure, shortened: as §1
HCC 2998 = experiment: Cytotoxicity against human HCC-2998 assessed as growth inhibition at 10 uM by NCI protocol relative to control; format: functional; conditions: read-out: GI; procedure, shortened: as §1
HCT-116 = experiment: Cytotoxicity against human HCT-116 assessed as growth inhibition at 10 uM by NCI protocol relative to control; format: functional; conditions: read-out: GI; procedure, shortened: as §1
HCT-15 = experiment: Cytotoxicity against human HCT-15 assessed as growth inhibition at 10 uM by NCI protocol relative to control; format: functional; conditions: read-out: GI; procedure, shortened: as §1
HT-29 = experiment: Cytotoxicity against human HT29 assessed as growth inhibition at 10 uM by NCI protocol relative to control; format: functional; conditions: read-out: GI; procedure, shortened: as §1
KM12 = experiment: Cytotoxicity against human KM12 assessed as growth inhibition at 10 uM by NCI protocol relative to control; format: functional; conditions: read-out: GI; procedure, shortened: as §1
SW-620 = experiment: Cytotoxicity against human SW-620 assessed as growth inhibition at 10 uM by NCI protocol relative to control; format: functional; conditions: read-out: GI; procedure, shortened: as §2
SF-268 = experiment: Cytotoxicity against human SF-268 assessed as growth inhibition at 10 uM by NCI protocol relative to control; format: functional; conditions: read-out: GI; procedure, shortened: as §1
SF-295 = experiment: Cytotoxicity against human SF-295 assessed as growth inhibition at 10 uM by NCI protocol relative to control; format: functional; conditions: read-out: GI; procedure, shortened: as §1
SF-539 = experiment: Cytotoxicity against human […] assessed as growth inhibition at 10 uM by NCI protocol relative to control; format: functional; conditions: read-out: GI; procedure, shortened: as §1
SNB-75 = experiment: Cytotoxicity against human SNB-75 assessed as growth inhibition at 10 uM by NCI protocol relative to control; format: functional; conditions: read-out: GI; procedure, shortened: as §2
U-251 = experiment: Cytotoxicity against human U251 assessed as growth inhibition at 10 uM by NCI protocol relative to control; format: functional; conditions: read-out: GI; procedure, shortened: as §2
M14 = experiment: Cytotoxicity against human M14 assessed as growth inhibition at 10 uM by NCI protocol relative to control; format: functional; conditions: read-out: GI; procedure, shortened: as §1
MDA-MB-435 = experiment: Cytotoxicity against human MDA-MB-435 assessed as growth inhibition at 10 uM by NCI protocol relative to control; format: functional, cell-based; procedure, shortened: as §1
SK-MEL-2 = experiment: Cytotoxicity against human SK-MEL-2 assessed as growth inhibition at 10 uM by NCI protocol relative to control; format: functional; conditions: read-out: GI; procedure, shortened: as §1
SK-MEL-28 = experiment: Cytotoxicity against human SK-MEL-28 assessed as growth inhibition at 10 uM by NCI protocol relative to control; format: functional; conditions: read-out: GI; procedure, shortened: as §1
SK-MEL-5 = experiment: Cytotoxicity against human SK-MEL-5 assessed as growth inhibition at 10 uM by NCI protocol relative to control; format: functional; conditions: read-out: GI; procedure, shortened: as §1
UACC-62 = experiment: Cytotoxicity against human UACC-62 assessed as growth inhibition at 10 uM by NCI protocol relative to control; format: functional; conditions: read-out: GI; procedure, shortened: as §2
IGROV-1 = experiment: Cytotoxicity against human IGROVI assessed as growth inhibition at 10 uM by NCI protocol relative to control; format: functional; conditions: read-out: GI; procedure, shortened: as §1
OVCAR-4 = experiment: Cytotoxicity against human OVCAR-4 assessed as growth inhibition at 10 uM by NCI protocol relative to control; format: functional; conditions: read-out: GI; procedure, shortened: as §1
OVCAR-8 = experiment: Cytotoxicity against human OVCAR-8 assessed as growth inhibition at 10 uM by NCI protocol relative to control; format: functional; conditions: read-out: GI; procedure, shortened: as §1
SK-OV-3 = experiment: Cytotoxicity against human SK-OV-3 assessed as growth inhibition at 10 uM by NCI protocol relative to control; format: functional; conditions: read-out: GI; procedure, shortened: as §1
786-0 = experiment: Cytotoxicity against human 786-0 assessed as growth inhibition at 10 uM by NCI protocol relative to control; format: functional; conditions: read-out: GI; procedure, shortened: as §1
A498 = experiment: Cytotoxicity against human A498 assessed as growth inhibition at 10 uM by NCI protocol relative to control; format: functional; conditions: read-out: GI; procedure, shortened: as §1
CAKI-1 = experiment: Cytotoxicity against human Caki1 assessed as growth inhibition at 10 uM by NCI protocol relative to control; format: functional; conditions: read-out: GI; procedure, shortened: as §1
RXF 393 = experiment: Cytotoxicity against human RXF 393 assessed as growth inhibition at 10 uM by NCI protocol relative to control; format: functional; conditions: read-out: GI; procedure, shortened: as §1
UO-31 = experiment: Cytotoxicity against human UO31 assessed as growth inhibition at 10 uM by NCI protocol relative to control; format: functional; conditions: read-out: GI; procedure, shortened: as §2
DU-145 = experiment: Cytotoxicity against human DU-145 assessed as growth inhibition at 10 uM by NCI protocol relative to control; format: functional; conditions: read-out: GI; procedure, shortened: as §1
MCF7 = experiment: Cytotoxicity against human MCF7 assessed as growth inhibition at 10 uM by NCI protocol relative to control; format: functional; conditions: read-out: GI; procedure, shortened: as §1
BT-549 = experiment: Cytotoxicity against human BT-549 assessed as growth inhibition at 10 uM by NCI protocol relative to control; format: functional; conditions: read-out: GI; procedure, shortened: as §1
MDA-MB-468 = experiment: Cytotoxicity against human MDA-MB-468 assessed as growth inhibition at 10 uM by NCI protocol relative to control; format: functional; conditions: read-out: GI; procedure, shortened: as §1
T47D = experiment: Cytotoxicity against human T47D cells assessed as reduction in cell viability after 3 hrs by MTT assay

Cc1ccc(-c2csc(NC(=O)CN3CCN(c4cc(=O)[nH]c5ccc(F)cc45)CC3)n2)cc1
inhibition of growth at 10 µM (HL-60): 40.6%
inhibition of growth at 10 µM (MOLT-4): 53.2%
inhibition of growth at 10 µM (SR): 47.5%
inhibition of growth at 10 µM (A549): 43.7%
inhibition of growth at 10 µM (EKVX): 42.1%
inhibition of growth at 10 µM (HOP-92): 39.7%
inhibition of growth at 10 µM (NCI-H226): 11.7%
inhibition of growth at 10 µM (NCI-H23): 21.6%
inhibition of growth at 10 µM (NCI-H322M): 18.9%
inhibition of growth at 10 µM (NCI-H522): 22.3%
inhibition of growth at 10 µM (COLO 205): 10.7%
inhibition of growth at 10 µM (HCC 2998): 34.1%
inhibition of growth at 10 µM (HCT-116): 45.2%
inhibition of growth at 10 µM (HCT-15): 37.1%
inhibition of growth at 10 µM (HT-29): 21.5%
inhibition of growth at 10 µM (KM12): 13.3%
inhibition of growth at 10 µM (SW-620): 37%
inhibition of growth at 10 µM (SF-268): 14.5%
inhibition of growth at 10 µM (SF-295): 20.3%
inhibition of growth at 10 µM (SF-539): 32.7%
inhibition of growth at 10 µM (SNB-75): 32.6%
inhibition of growth at 10 µM (U-251): 44.4%
inhibition of growth at 10 µM (M14): 27.5%
growth inhibition (GI) (MDA-MB-435): inactive
inhibition of growth at 10 µM (SK-MEL-2): 10.2%
inhibition of growth at 10 µM (SK-MEL-28): 17.8%
inhibition of growth at 10 µM (SK-MEL-5): 44%
inhibition of growth at 10 µM (UACC-62): 33.9%
inhibition of growth at 10 µM (IGROV-1): 52.6%
inhibition of growth at 10 µM (OVCAR-4): 30.6%
inhibition of growth at 10 µM (OVCAR-8): 23.2%
inhibition of growth at 10 µM (SK-OV-3): 11%
inhibition of growth at 10 µM (786-0): 25.6%
inhibition of growth at 10 µM (A498): 56.6%
inhibition of growth at 10 µM (CAKI-1): 52.6%
inhibition of growth at 10 µM (RXF 393): 27%
inhibition of growth at 10 µM (UO-31): 35.4%
inhibition of growth at 10 µM (DU-145): 47.4%
inhibition of growth at 10 µM (MCF7): 33.5%
inhibition of growth at 10 µM (BT-549): 21.5%
inhibition of growth at 10 µM (MDA-MB-468): 41.5%
IC50 (T47D): 8.41 µM
